Reference: ChEMBL document CHEMBL1133009, “Permanently charged chiral 1,4-dihydropyridines: molecular probes of L-type calcium channels. Synthesis and pharmacological characterization of methyl(omega-trimethylalkylammonium) 1,4-dihydro-2,6-dimethyl-4-(3-nitrophenyl)-3,5-pyridinedicarboxylate iodide, calcium channel antagonists” (J Med Chem, 2000)

Tests used:
GH4-C1 = assay: Pseudo Hill coefficient for the inhibition of Barium currents in GH4C1 cells was determined.; assay type: cell-based; conditions: Rattus norvegicus
Outline: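 Whole-cell voltage clamp of GH4C1 rat pituitary cells cultured 2-6 days, bathed in normal Tyrode's (pH 7.4). Held at -40 mV to inactivate T-type channels. Each DHP concentration (0.03-10 µM, increasing order) equilibrated 30 s, then a 200 or 50 ms pulse to +10 mV. Currents normalized to capacitance (pA/pF); IC50 and Hill slope fitted by Hill equation; 6-7 cells.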

[1] = biological target: T1, Voltage-gated L-type calcium channel (Rattus norvegicus, UniProt P22002+Q02485+P27732); assay: Inhibition of [3H](+)-PN200-110 binding to calcium channels of GH4C1 cells.; assay type: cell-based; conditions: gh4-c1
Outline: (§1)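 Competition against [3H]-(+)-PN200-110 in GH4C1 membranes, protein by Bradford. IC50 and pseudo Hill slope from Hill equation fit of specific DPM bound; KI = IC50/(1+[L]/KD); n = 4-6 experiments.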

[2] = biological target: T1, Voltage-gated L-type calcium channel; assay: Pseudo Hill coefficient for inhibition of [3H](+)-PN200-110 binding to GH4C1 cells; assay type: cell-based; conditions: gh4-c1; outline: as §1
[3] = biological target: T2, Voltage-dependent L-type calcium channel subunit alpha-1C (Rattus norvegicus, UniProt P22002); assay: Inhibition of [3H](+)-PN200-110 binding to calcium channels of rat heart membranes.; assay type: cell membranes, Membrane
Outline: (§2)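 Using rat heart membranes (protein by Bradford), displacement of [3H]-(+)-PN200-110. IC50 and pseudo Hill slope from Hill equation fit; KI = IC50/(1+[L]/KD); n = 4-6 experiments.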

[4] = biological target: T2, Voltage-dependent L-type calcium channel subunit alpha-1C; assay: Pseudo Hill coefficient for inhibition of [3H](+)-PN200-110 binding to calcium channels of rat heart membranes; assay type: cell membranes, Membrane; outline: as §2
[5] = Compound was tested for its inhibition of Barium currents in GH4C1 cells.; assay type: functional, cell-based, Rattus norvegicus; conditions: gh4-c1
[6] = biological target: T1, Voltage-gated L-type calcium channel; assay: Pseudo Hill coefficient for inhibition of [3H](+)-PN200-110 binding to GH4C1 cells under depolarized conditions (50 mM K+).; assay type: cell-based; conditions: gh4-c1
Outline: (§3)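 Intact GH4C1 cells attached to the culture dish, competition against [3H]-(+)-PN200-110 in depolarizing Hank's buffer (50 mM K+, pH 7.4). IC50 and slope from Hill equation fit; KI = IC50/(1+[L]/KD); n = 4-6 experiments, mean ± SEM.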

[7] = biological target: T1, Voltage-gated L-type calcium channel; assay: Inhibition of [3H](+)-PN200-110 binding to calcium channels of rat cerebral cortex membrane.; assay type: tissue-based
Outline: (§4)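 Rat cerebral cortex membranes, protein by Bradford, competition with [3H]-(+)-PN200-110. IC50 and pseudo Hill slope from Hill equation fit of specific DPM bound; KI = IC50/(1+[L]/KD); n = 4-6 experiments.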

[8] = biological target: T1, Voltage-gated L-type calcium channel; assay: Pseudo Hill coefficient for inhibition of [3H](+)-PN200-110 binding to calcium channels of rat cerebral cortex membrane; assay type: tissue-based; outline: as §4
[9] = biological target: T1, Voltage-gated L-type calcium channel; assay: Inhibition of [3H](+)-PN200-110 binding to calcium channels of GH4C1 cells under depolarized conditions (50 mM K+).; assay type: cell-based; conditions: gh4-c1; outline: as §3
[10] = biological target: T1, Voltage-gated L-type calcium channel; assay: Inhibition of [3H](+)-PN200-110 binding to calcium channels of rat GH4C1 cells.; assay type: cell-based; conditions: gh4-c1; outline: as §1

T2 sequence (P22002 whole entry): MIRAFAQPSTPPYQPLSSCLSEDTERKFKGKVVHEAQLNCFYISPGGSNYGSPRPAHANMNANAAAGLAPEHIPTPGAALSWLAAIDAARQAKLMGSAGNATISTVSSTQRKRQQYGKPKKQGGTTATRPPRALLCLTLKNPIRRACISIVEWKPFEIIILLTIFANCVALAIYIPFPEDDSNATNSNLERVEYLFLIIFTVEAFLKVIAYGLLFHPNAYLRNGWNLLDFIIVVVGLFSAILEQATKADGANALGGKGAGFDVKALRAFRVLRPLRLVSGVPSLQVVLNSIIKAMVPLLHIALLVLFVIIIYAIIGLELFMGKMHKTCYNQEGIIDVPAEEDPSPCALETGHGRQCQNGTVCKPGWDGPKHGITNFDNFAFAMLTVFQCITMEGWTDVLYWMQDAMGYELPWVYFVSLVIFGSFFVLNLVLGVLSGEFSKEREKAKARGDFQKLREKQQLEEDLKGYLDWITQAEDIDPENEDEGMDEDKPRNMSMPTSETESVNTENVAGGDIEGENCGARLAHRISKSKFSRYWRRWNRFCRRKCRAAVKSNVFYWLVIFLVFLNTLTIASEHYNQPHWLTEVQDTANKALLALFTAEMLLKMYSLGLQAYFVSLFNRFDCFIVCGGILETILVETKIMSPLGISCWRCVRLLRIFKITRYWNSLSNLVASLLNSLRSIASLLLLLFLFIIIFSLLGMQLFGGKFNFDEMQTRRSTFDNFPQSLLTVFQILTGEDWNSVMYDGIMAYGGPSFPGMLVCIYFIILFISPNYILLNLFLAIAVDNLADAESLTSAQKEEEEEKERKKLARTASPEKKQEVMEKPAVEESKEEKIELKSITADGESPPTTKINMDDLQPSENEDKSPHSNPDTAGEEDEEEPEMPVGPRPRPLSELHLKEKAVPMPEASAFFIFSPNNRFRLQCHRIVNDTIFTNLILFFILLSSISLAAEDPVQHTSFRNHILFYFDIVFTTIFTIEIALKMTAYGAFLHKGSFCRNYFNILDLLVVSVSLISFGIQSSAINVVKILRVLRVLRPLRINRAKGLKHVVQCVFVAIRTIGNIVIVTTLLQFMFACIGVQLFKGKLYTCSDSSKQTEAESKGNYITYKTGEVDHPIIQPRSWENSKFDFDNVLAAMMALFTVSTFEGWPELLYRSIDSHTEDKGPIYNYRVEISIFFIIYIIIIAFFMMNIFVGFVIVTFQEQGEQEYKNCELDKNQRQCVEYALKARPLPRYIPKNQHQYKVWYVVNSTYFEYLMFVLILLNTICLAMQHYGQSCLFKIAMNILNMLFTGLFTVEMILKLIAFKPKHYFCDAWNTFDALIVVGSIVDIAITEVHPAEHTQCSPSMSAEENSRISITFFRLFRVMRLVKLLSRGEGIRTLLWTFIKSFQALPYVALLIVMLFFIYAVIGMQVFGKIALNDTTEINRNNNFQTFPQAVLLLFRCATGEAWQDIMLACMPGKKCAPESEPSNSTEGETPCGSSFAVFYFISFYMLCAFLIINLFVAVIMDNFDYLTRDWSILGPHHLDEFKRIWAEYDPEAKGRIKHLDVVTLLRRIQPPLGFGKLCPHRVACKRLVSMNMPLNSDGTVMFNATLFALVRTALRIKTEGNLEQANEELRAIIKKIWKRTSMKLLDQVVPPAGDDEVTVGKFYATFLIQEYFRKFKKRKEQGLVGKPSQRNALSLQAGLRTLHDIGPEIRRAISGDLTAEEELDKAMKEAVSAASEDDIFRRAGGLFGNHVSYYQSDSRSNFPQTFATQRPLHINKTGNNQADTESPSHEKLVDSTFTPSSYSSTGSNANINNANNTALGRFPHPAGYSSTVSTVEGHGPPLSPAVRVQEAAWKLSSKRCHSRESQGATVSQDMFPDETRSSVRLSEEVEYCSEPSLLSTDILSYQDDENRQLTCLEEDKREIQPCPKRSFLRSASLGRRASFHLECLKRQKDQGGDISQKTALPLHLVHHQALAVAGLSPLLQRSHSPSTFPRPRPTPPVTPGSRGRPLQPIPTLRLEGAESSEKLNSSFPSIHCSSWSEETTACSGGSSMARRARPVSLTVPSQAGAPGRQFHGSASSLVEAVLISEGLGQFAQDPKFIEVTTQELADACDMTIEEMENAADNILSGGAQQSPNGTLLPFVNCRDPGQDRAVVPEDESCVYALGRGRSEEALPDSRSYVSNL

SMILES | nH (GH4-C1) | Ki [1] | nH [2] | Ki [3] | nH [4] | IC50 [5] | nH [6] | Ki [7] | nH [8] | Ki [9] | Ki [10]
COC(=O)C1=C(C)NC(C)=C(C(=O)OCC[N+](C)(C)C)[C@@H]1c1cccc([N+](=O)[O-])c1.[I-] | 0.3 | 48.12 µM | 0.6 | 13700 nM | 0.9 | 271 µM | 0.5 | 14013 nM | 0.8 | 3988 nM | 
COC(=O)C1=C(C)NC(C)=C(C(=O)OCC[N+](C)(C)C)[C@H]1c1cccc([N+](=O)[O-])c1.[I-] | 0.4 |  | 0.9 | 999 nM | 1 | 28.1 µM | 0.9 | 1246 nM | 0.9 | 651 nM | 1940 nM
COC(=O)C1=C(C)NC(C)=C(C(=O)OCCCCCCCC[N+](C)(C)C)C1c1cccc([N+](=O)[O-])c1.[I-] (racemic) | 0.9 |  | 1.5 | 99.2 nM | 1.1 | 1.5 µM | 1.3 | 37.2 nM | 1.4 | 68.6 nM | 16.8 nM
COC(=O)C1=C(C)NC(C)=C(C(=O)OCC[N+](C)(C)C)C1c1cccc([N+](=O)[O-])c1.[I-] (racemic) | 0.7 | 2.111 µM | 0.9 | 1510 nM | 1 | 17.7 µM | 1.7 | 1372 nM | 1 | 248.5 nM | 
COC(=O)C1=C(C)NC(C)=C(C(=O)OCCCCCCCC[N+](C)(C)C)[C@H]1c1cccc([N+](=O)[O-])c1.[I-] | 1 |  | 1.3 | 8 nM | 1.2 | 1.4 µM | 1.1 | 24.6 nM | 1.6 | 129.2 nM | 11.4 nM
COC(=O)C1=C(C)NC(C)=C(C(=O)OCCCCCCCC[N+](C)(C)C)[C@@H]1c1cccc([N+](=O)[O-])c1.[I-] | 0.8 |  | 1.2 | 497 nM | 1.1 | 5.1 µM | 1 | 717.8 nM | 1 | 895 nM | 420 nM
